Source: PubChem (several laboratories)
MT stabilizer – stabilizes microtubules in HeLa cells | HeLa tubulin immunostaining HCS, 24 h; share of cells brighter than vehicle mean+2SD | % tubulin-high responders, % at 10 µM | 0.83% of 200,000 active;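 active = plate Z-score above 3 for both tubulin-high and condensed-nucleus cell shares, with cell loss under 80%, at 10 µM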;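 also: anti alpha tubulin signal scored within the nucleus-defined area of each cell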
TLR4-MyD88 BLA – TLR4-MyD88 interaction inhibition in cells; O00206+Q99836; HeLa CL3-4 TLR4/MyD88 BLA complementation, FRET ratio; inhibition, % at 8.4 µM; 0.18% of 200,000 active; AID 861; in the data active = inhibition above about 25%;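 also: 0% = vehicle and 100% = reference inhibitor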
NOD2-RIPK2 inh – inhibitors of human NOD2-RIPK2 interaction | inhibition, % at 4.98 µM | 0.38% of 360,000 active | O43353 | CHO BLA complementation NOD2-RIPK2, CCF4 ratio; in the data active = inhibition above about 21%;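 also: 0% = vehicle only and 100% = reference blocker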
bCat nuc transl – alters nuclear translocation of beta-catenin in HeLa cells. immunofluorescence imaging. nuclear translocation activity, % at 5 µM. 0.3% of 190,000 active. AID 1665;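 active = nuclear translocation activity above 50% at 5 µM, with a well cell count of 50 or more; inconclusive = wells under 50 cells across six images, flagged as toxic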;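 also: per-cell ratio of nuclear to cytoplasmic median beta-catenin stain intensity; plate controls were DMSO negative control for no effect and GSK-3 inhibitor IX positive control for full effect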
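System: Human HeLa cells, endogenous beta-catenin | Compound dosing: 5 µM primary, 0.02–20 µM confirmation | Timing: 24 h compound exposure at 37°C, 5% CO2 | Measured by: Fluorescence imaging of beta-catenin antibody stain plus DAPI | Read-out basis: % activation of per-cell nuclear versus cytoplasmic median beta-catenin signal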
TLR9-MyD88 inh – inhibitors of human TLR9-MyD88 binding; 0.21% of 340,000 active; inhibition, % at 4.98 µM; CHO BLA complementation TLR9-MyD88, CCF4 FRET ratio; Q9NR96+Q99836;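 active = inhibition above the mean over all tested compounds plus 3 SD, cut at about 21% in these data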;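 also: 0% = DMSO only wells and 100% = clavulanate BLA inhibitor control wells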
Hsp70 activator – transcriptional activators of Hsp70. activation, % at 10 µM. HeLa Hsp70 promoter luciferase reporter, luminescence; scaled: vehicle 0, proteasome-inhibitor control 100%. 0.04% of 200,000 active;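 active = activation above the mean across all tested compounds plus 3 SD, cutoff set per campaign, cut at about 5.5% in these data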;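 also: 100% = MG132 at 30 µM as the positive control and 0% = DMSO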
An asterisk follows results filed as active; ? = inconclusive; nt = no result shown. Shown are actives, neighbours in structure and some others; about 1% of the full set was active somewhere.

SMILES	MT stabilizer	TLR4-MyD88 BLA	NOD2-RIPK2 inh	bCat nuc transl	TLR9-MyD88 inh	Hsp70 activator
O=C(CNS(=O)(=O)c1c(F)cccc1F)NC1CCCc2ccccc21 (stereo unspecified)	nt	nt	-1	nt	-5	nt
Cc1ccc(-c2nc3ncccn3c2Nc2ccccc2C)o1	3	21	5	-2	0	0
CCc1nc(SCC(=O)Nc2cc(C)on2)c2c(C)c(C)sc2n1	5	-3	2	0	2	0
COc1ccc(CNC(=O)CCC(=O)Nc2ccc(Cl)cc2)cc1	nt	nt	-5	nt	9	nt
COc1cccc(OC)c1C(=O)Nc1cc(C)nn1-c1nc2ccccc2[nH]1	9.3*	-3	-9	0	-4	0
CCOC(=O)N1CCC(NC(=O)c2cc(COc3c(C)cccc3C)on2)CC1	nt	nt	7	nt	-2	nt
Cc1cc(-c2cccs2)c2c(N)c(C(=O)c3ccc4c(c3)OCO4)sc2n1	3	9	-2	-1	18	0
Cc1sc(NC(=O)CN(C(=O)c2ccccc2F)C2CCCC2)c(C(N)=O)c1C	nt	nt	-1	nt	9	nt
CCCNC(=O)N[C@H]1C=C[C@H](CC(=O)OC)O[C@@H]1CO	nt	nt	8	nt	nt	nt
O=C(N/N=C/c1ccc2c(c1)OCO2)C1COc2ccccc2O1 (stereo unspecified)	41*	4	4	-2	9	0
NC(=O)c1cc2c3ccccc3ccn2c1-c1ccccc1	nt	nt	-9	102*	7	nt
CCOC(=O)C1=C(C)N=C2SC=C(C)N2C1c1ccc(OC)cc1 (stereo unspecified)	12*	-3	11	16	-6	0
O=c1[nH]c(/C=C/c2ccc(Br)cc2)nc2ccccc12	nt	nt	-4	nt	5	nt
COC(=O)N/N=C/c1cc(Br)ccc1O	3	-13	3	0	-4	0
CCOc1ccccc1N1CCN(C(=O)c2cc(-c3cccnc3)nc3c(Cl)cccc23)CC1	nt	nt	-12	nt	-13	nt
Cc1cccc2cc3c(nc12)SC(=NCC1CCCO1)N(Cc1ccco1)C3 (stereo unspecified)	32*	-9	19	3	8	0
C[C@]12CC[C@H](O)CC1=CCC1C2CC[C@@]2(C)C1CC[C@@H]2NC(=O)[C@@H](N)Cc1cnc[nH]1 (stereo partly specified)	nt	nt	2	nt	-13	nt
COc1ccc(S(=O)(=O)NN(C)c2nc(C(F)(F)F)nc3ccccc23)cc1	25*	12	-3	-2	-10	0
Cc1ccc(S(=O)(=O)C[C@@H]2OC[C@H](C)N2S(=O)(=O)c2ccc(C)cc2)cc1	nt	nt	2	nt	nt	nt
CCOc1ccccc1OCCCC(=O)N(CC)CC(=O)Nc1c(F)cccc1F	nt	nt	2	nt	-7	nt
COc1ccc(/C=N/NC(=O)c2cc(OC)c(OC)c(OC)c2)cc1CN1CCc2cc(OC)c(OC)cc2C1C (stereo unspecified)	20*	-3	-9	6	-16	0
COc1ccc(C(=O)c2cc([N+](=O)[O-])ccc2N2CCOCC2)cc1	7	1	16	57*	3	0
CCNC(=O)C1(C)CCN(C(=O)c2cccc(OC(F)(F)F)c2)C1 (stereo unspecified)	nt	nt	6	nt	nt	nt
Nc1ncnc2c1ncn2[C@@H]1O[C@H](C(=O)N(CCC2=CCCCC2)CC2CC2)[C@@H](O)[C@H]1O	nt	nt	-18	nt	nt	nt
COc1ccc2nc(SCC(=O)N3CC(=O)Nc4ccccc43)c(C#N)cc2c1	27*	3	2	nt	5	0
SMILES	MT stabilizer	TLR4-MyD88 BLA	NOD2-RIPK2 inh	bCat nuc transl	TLR9-MyD88 inh	Hsp70 activator
CN(C)CCCNS(=O)(=O)c1ccc(N2CCC(c3ccc(Cl)cc3)=N2)cc1	2	-91	nt	73*	nt	0
Cc1ccc(NC(=O)CCc2nc3sc4c(c3c(=O)[nH]2)CCCC4)c(Br)c1	nt	nt	-4	nt	-2	nt
Cc1cccc(C)c1NC(=O)CSc1nc(-c2ccco2)cc(C(F)(F)F)n1	41*	-12	0	4	-3	0
Cc1cccc(-n2ncc3c(NCc4ccco4)ncnc32)c1	28*	3	2	45	1	0
O=C(Nc1ccc(Cl)cn1)c1cccc2ccccc12	nt	nt	5	nt	8	nt
Brc1ccc2c(c1)C(c1ccc(N3CCOCC3)cc1)=NNC(c1cccs1)=N2	1	1	-2	-1	5	0
O=C(c1cc([N+](=O)[O-])ccc1N1CCCCC1)N1CCc2ccccc21	17*	-9	13	0	3	0
O=C(OCCN1C(=O)c2cccc3c(N4CCOCC4)ccc(c23)C1=O)c1cccc(Cl)c1	16*	6	nt	56*	nt	0
O=[N+]([O-])c1ccc(S(=O)(=O)Nc2ccc(-c3ccccc3)cc2)cc1	nt	nt	12	nt	7	nt
CC(Oc1ccc(Cl)cc1Cl)C(=O)Nc1ccncc1 (stereo unspecified)	56*	7	4	52*	-3	0
CCOCCCNC(=O)c1cc2sc(Cl)cc2n1CC	14*	-2	-5	nt	13	0
COc1cccc(C=NNC(=S)NN=Cc2cccc(OC)c2OC)c1OC	nt	nt	-2	nt	-14	nt
COc1cccc2sc(Nc3nc(-c4ccncc4)cs3)nc12	23*	-20	-7	55*	-3	0
O=C1/C(=C\c2ccccc2)CCc2c1[nH]c1ccccc21	21*	10	12	0	9	0
CCOc1ccc2[nH]c(=O)c(CN(Cc3ccc(F)cc3)C(=O)c3ccco3)cc2c1	47*	8	8	-4	-14	0
O=C(C1=NN(c2ccccc2)C2C(=O)N(c3ccccc3)C(=O)C12)c1ccccc1 (stereo unspecified)	2	22	16	-2	9	0
COc1ccccc1-c1nnc2sc(-c3cc4ccccc4o3)nn12	44	3	5	94*	0	0
COc1ccccc1CNC(=O)CCNC(=O)c1ccco1	nt	nt	-13	nt	-7	nt
O=C(NC(=S)Nc1cccc(Cl)c1N1CCCCC1)c1ccc2c(c1)OCCO2	29*	-1	-12	86*	-10	0
CNc1ccc(Br)cc(C(=O)/C=C/c2cccc(Cl)c2Cl)c1=O	9.9*	-12	3	1	2	0
Cc1ccc(C(=O)N2C(CC(=O)Nc3ccc(Cl)cc3)C(=O)NC3CCCCC32)cc1 (stereo unspecified)	20*	-1	1	0	-20	0
COc1ccc2cc(C(N)=O)c(=Nc3ccc(C)cc3)oc2c1	4	3	2	1	3	0
